# Compound activity as filed in PubChem.
# core dimer inh: blocks dimerization of HCV core protein; TR-FRET GST/Flag-core106 dimerization, 1536-well; inhibition, % at 5 µM; 0.33% of 300,000 active; AID 1899;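 active means inhibition above the mean of all tested compounds plus 3 SD, set per screening campaign, cut at about 45% in these data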
#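 System: GST-tagged and Flag-tagged HCV core protein residues 1-106 / Input: core106 proteins, GST 13.5 nM and Flag 17 nM / Buffer or medium: KF-containing HEPES buffer, pH 7.45, DTT, CHAPS, BSA / Probe or stimulus: Eu-anti-GST and XL665-anti-Flag labelled anti-tag antibodies / Schedule: 4 h, 22.5 °C incubation / Technique: TR-FRET 671 and 617 nm emission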
# NadD block: inhibitors of Staphylococcus aureus NadD; purified NadD enzyme, colorimetric absorbance read-out; inhibition, % at 20 µM; 0.78% of 360,000 active; AID 602399; in the data active means inhibition above about 26%
# Myeloid diff 2: promotes myeloid progenitor differentiation; AID 624256; calls only at 10 µM; 1% of 360,000 active; ER-HoxA9 myeloid progenitors, lysozyme-GFP differentiation, flow cytometry;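 active means normalized GFP-positive differentiation at or above the plate's own cutoff, the solvent-only control mean plus 3 SD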;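 further: cells exposed to compound for four days before flow analysis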
# PP1 inh: blocks human PP1-alpha phosphatase, a PP5 counter-screen; purified PP1alpha, OMFP fluorescence; inhibition, % at 6.7 µM; 0.9% of 320,000 active; AID 2235;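 active means inhibition above the mean inhibition of all tested compounds plus 3 SD, computed separately for each screening campaign, cut at about 15% in these data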
# CTSL1 counter: cathepsin L1 inhibition, PFM18AAP counter-screen; 0.49% of 300,000 active; inhibition, % at 5.96 µM; recombinant F. hepatica cathepsin L1, Z-Leu-Arg-MCA fluorescence;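 active means inhibition above the mean of all tested compounds plus 3 SD, set per screening campaign, cut at about 17% in these data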;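 further: 0% = plate median of test compound wells and 100% = 1 µM Z-Phe-Ala-diazomethylketone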
# PP5 primary: PP5 (human) phosphatase inhibition; P53041; purified PP5c, OMFP substrate fluorescence; inhibition, % at 6.7 µM; 0.18% of 320,000 active;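 active means inhibition above the campaign's mean inhibition across all tested compounds plus 3 SD, cut at about 9.5% in these data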;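 further: 0% = DMSO only and 100% = 100 µM cantharidin control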
# Target sequence (P53041 whole entry, looked up): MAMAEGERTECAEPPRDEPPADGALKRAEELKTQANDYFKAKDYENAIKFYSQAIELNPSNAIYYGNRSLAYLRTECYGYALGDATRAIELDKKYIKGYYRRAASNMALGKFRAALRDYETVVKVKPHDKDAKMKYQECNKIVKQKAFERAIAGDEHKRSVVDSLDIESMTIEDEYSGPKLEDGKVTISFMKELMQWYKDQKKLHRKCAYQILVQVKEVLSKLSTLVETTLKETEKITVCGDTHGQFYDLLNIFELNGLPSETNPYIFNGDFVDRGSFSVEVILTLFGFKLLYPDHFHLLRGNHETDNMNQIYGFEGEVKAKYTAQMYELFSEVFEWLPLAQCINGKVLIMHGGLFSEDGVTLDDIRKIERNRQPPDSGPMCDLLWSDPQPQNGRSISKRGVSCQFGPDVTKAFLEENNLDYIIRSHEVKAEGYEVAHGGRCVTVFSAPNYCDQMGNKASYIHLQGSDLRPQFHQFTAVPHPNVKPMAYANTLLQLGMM
# Myeloid diff CP1: promotes myeloid progenitor differentiation; shares compounds with Myeloid diff 2; ER-HoxA9 myeloid progenitors, GFP/Mac1 double-positive flow; calls only; 2% of 2,300 active; AID 651706;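 active means share of green or green-and-red cells above 9 and 9% in run 1 or 4 and 3% in run 2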
# GFP autofluor: flagged as fluorescent in myeloid differentiation counter-screen; shares compounds with Myeloid diff 2; ER-HoxA9 myeloid progenitors, no estrogen, GFP autofluorescence flow cytometry; vehicle wells 0%, positive control 100%; fluorescence response, % (test concentration not listed); 7.4% of 2,300 active;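 active means over 5% cells positive for green fluorescent reporter, or over 2% positive for both it and APC stain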;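 further: range taken on the double positive population between DMSO and positive control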
# * marks the source's active call; other numbers are inactive results; i = inactive; ? = inconclusive; . = no result given; + = active, no number. In the library only some 3.1% were active in any assay of this set; here they are far more common.
SMILES,core dimer inh,NadD block,Myeloid diff 2,PP1 inh,CTSL1 counter,PP5 primary,Myeloid diff CP1,GFP autofluor
Cc1cc(NC(=O)CSc2nc3ccccc3c(=O)n2Cc2ccccc2)no1,7,-6,i,0,-1,-1,.,.
Cc1cc(C)n(-c2nc3ccccc3nc2N2CCN(C(=O)c3ccc(F)cc3)CC2)n1,2,5,i,0,7,4,i,0
COc1ccc(C(CCNCc2ccccc2)c2ccc(F)cc2)cc1 (stereo not drawn),-5,0,i,1,-4,3,i,2
Cc1ccc(OCC(=O)N2CCCCC2)c(Br)c1,-1,-2,i,-1,3,1,i,0
CCOc1ncccc1C(=O)N1CCN(S(=O)(=O)c2ccc3ccccc3c2)CC1,1,-6,i,4,-2,2,i,0
O=C(NCCO)/C(=C\c1ccc([N+](=O)[O-])o1)NC(=O)c1ccccc1,-7,2,i,1,-1,2,i,0
N#Cc1ccc(S(=O)(=O)N2CCCCC2c2cc(C(=O)N3CCOCC3)no2)cc1 (stereo not drawn),.,1,i,.,.,.,.,.
Cc1ccc(-c2csc(NC(=O)C3=COCCO3)n2)cc1,3,-6,i,-4,4,-1,.,.
CCc1c(C)nc2ncnn2c1NC1CCCc2ccccc21 (stereo not drawn),-2,7,i,-4,3,-1,i,0
Oc1cc(-c2ccncc2)cc2cccnc12,.,8,+,.,.,.,i,0
Cc1ccc(O)c(NC(=O)c2cc3nc4c(c(C(F)(F)F)n3n2)CCc2ccccc2-4)c1,10,-2,i,-2,-4,-1,i,0
O=C1NC(=O)c2cc(NC(=O)C3CCCO3)ccc21 (stereo not drawn),1,5,i,-2,2,-1,i,0
O=C(NN1C(=O)/C(=C/c2ccc(O)cc2)SC1=S)c1ccccc1O,-18,-7,i,0,0,0,.,.
NCCCC(=O)O,-4,2,i,0,5,3,.,.
CC1(c2ccc3ccccc3c2)NC(=O)N(CC(=O)Nc2ncccc2O)C1=O (stereo not drawn),.,7,i,0,.,-1,.,.
CCOC(=O)N1CCN(C(=O)c2ccc3c(c2)ncn3C2CCCC2)CC1,0,5,i,-1,0,2,i,0
O=C(N/N=C/c1ccc[nH]1)c1ccc(COc2cccc3cccnc23)cc1,3,3,+,2,-1,1,i,0
Cc1cc(C)c(NC(=O)c2cccs2)c(C)c1NC(=O)c1cccs1,0,-3,i,0,-3,3,.,.
CCN(CC)S(=O)(=O)c1cccc(C(=O)Nc2ccc3c(c2)OCO3)c1,6,-5,i,6,-7,1,i,0
CC(C)N1CC(C(=O)Nc2ccc(Cl)cc2Cl)CC1=O (stereo not drawn),.,-8,i,.,.,.,.,.
Cc1ccc(CCNC(=O)CCn2ccc3cc(S(=O)(=O)N4CCCC4)ccc32)cc1,2,-4,?,1,3,4,.,.
N=c1c2c(n(Cc3ccccc3)c3c1CCC3)CCC2,-2,-6,+,-1,0,2,i,0
Cc1cc(C)n2nc(SC(C)C(=O)N(C)C3CCCCC3)nc2n1 (stereo not drawn),.,4,i,.,.,.,.,.
CC(=O)Nc1sc(C)c(C)c1C(=O)OCC(=O)Nc1cccc(C)c1,.,2,i,.,.,.,.,.
C/C(O)=c1/ccc2cccc3nc(C)nc1c23,-1,10,+,1,1,1,i,8.4*
SMILES,core dimer inh,NadD block,Myeloid diff 2,PP1 inh,CTSL1 counter,PP5 primary,Myeloid diff CP1,GFP autofluor
CCCCn1c(N)c(N(C)C(=O)c2ccc(OCC3CCCO3)cc2)c(=O)[nH]c1=O (stereo not drawn),.,-4,i,-7,.,0,.,.
Cc1nn2c(N3CCOCC3)c3c(nc2c1-c1ccccc1)CCCC3,5,-1,+,1,3,0,i,2
N#Cc1c(N)n(-c2cccc(C(=O)O)c2)c2nc3ccccc3nc12,4,-6,+,-2,0,0,i,0
CCn1c2ccccc2c2cc(N=C3SC(CC(=O)Nc4ccccc4OC)C(=O)N3CCOC)ccc21 (stereo not drawn),6,12,i,5,-2,6,.,.
CCC1(CC)NC(=O)N(CC(=O)OCC(=O)Nc2cc(C)ccc2C)C1=O,0,-2,+,-1,-41,2,i,0
CCOC(=O)c1cc(C(=O)OCC)c2cc(Br)ccc2n1,7,1,+,-2,1,0,i,0
N#C/C(=C/c1ccc(-c2ccc([N+](=O)[O-])cc2)o1)c1nnc(N2CCOCC2)n1-c1ccccc1,.,-3,+,.,.,.,i,4
CC1CCCC(C)N1C(=O)CN1C(=O)NC2(CCOc3ccccc32)C1=O (stereo not drawn),.,2,i,.,.,.,.,.
COCCCNC(=S)NC1CC2CCCC(C1)N2Cc1ccco1 (stereo not drawn),-5,-6,i,1,-2,-1,i,0
CC1(C)O[C@@H]2C[C@H]3[C@@H]4C[C@H](F)C5=CC(=O)CC[C@]5(C)[C@H]4[C@@H](O)C[C@]3(C)[C@]2(C(=O)CO)O1,8,-2,i,3,-3,-1,i,0
C#CCNC(=O)c1cc2c(Br)ccc(Br)c2nc1N,.,9,i,.,.,.,.,.
S=C(NNc1ccc2ccccc2c1)NC1CCCCC1,0,7,i,1,-4,3,i,0
C[C@H]1CN([C@@H](C)CO)C(=O)c2cccc(NC(=O)c3cnccn3)c2O[C@@H]1CN(C)S(=O)(=O)c1ccc(F)cc1,.,-3,i,.,.,.,.,.
CN=C1SC(CC(=O)Nc2cccc(C(F)(F)F)c2)C(=O)N1C (stereo not drawn),1,-7,i,-1,2,1,i,0
O=C(NNC(=O)C12CC3CC(CC(C3)C1)C2)c1ccccc1[N+](=O)[O-],4,0,i,-1,-1,4,i,0
O=C(Cc1cn2ccsc2n1)NCCc1ccc(F)cc1,5,5,i,0,7,-1,i,0
Cc1ccc(S(=O)(=O)N2CCN(S(=O)(=O)c3ccc(C)cc3)C3OCCOC32)cc1 (stereo not drawn),1,-7,i,-3,-1,6,i,0
Cc1cc(C)n2ncc(C(=O)NCc3cccnc3)c2n1,-4,2,+,-8,2,-6,i,0
Nc1ccc2nn(-c3ccccc3)nc2c1,.,9,i,.,.,.,i,1
CSc1ccccc1NC(=O)Nc1ccc(Cl)cc1,-6,-6,i,1,3,4,i,0
NC(Cc1ccc(Cl)cc1)c1csc(NC(=O)NCC2CCCCC2)n1 (stereo not drawn),.,11,+,.,.,.,i,1
